Measurements from different studies.
TAOK1: Serine/threonine-protein kinase TAO1 (TAOK1, Homo sapiens, UniProt Q7L7X3)
MC3R: Melanocortin receptor 3 (MC3R, Homo sapiens, UniProt P41968)

| SMILES | target | test | system | setting | measurement | result |
| --- | --- | --- | --- | --- | --- | --- |
| CNS(=O)(=O)c1ccc(Nc2ncc(C(F)(F)F)c(N3CCC[C@](C)(O)C3)n2)c(C)c1 | TAOK1 | binding, competition with immobilised ligand | – | 1 µM | remaining binding | 5.3% |
| Cc1cc(O)c(-c2ccc([C@@H](C)CN(C)C)cc2)c2c1[nH]c(=O)c1sccc12 | Wee1-like protein kinase (WEE1, Homo sapiens, UniProt P30291) | enzyme activity, inhibitor | – | 0.1 µM | inhibition | 7.11% |
| CC(=O)N[C@H](CCCNC(=N)N)C(=O)N[C@H]1CSSC[C@@H](C(N)=O)NC(=O)[C@H](Cc2c[nH]c3ccccc23)NC(=O)[C@H](CCCNC(=N)N)NC(=O)[C@@H](Cc2ccccc2)NC(=O)[C@H](Cc2c[nH]cn2)NC(=O)[C@H](CCC(=O)O)NC1=O | MC3R | cAMP, agonist | CHO-K1 | – | Emax | 91% |
| CCN1/C(=C/C(C)=O)Sc2ccc(F)cc21 | Type-1 angiotensin II receptor (AGTR1, Homo sapiens, UniProt P30556) | ligand displacement, radioligand | – | 10 µM | inhibition | 0% |
| CCCCC(=O)Nc1ccc(-c2ccc3ncn(CCC)c(=O)c3c2)cn1 | Calcium/calmodulin-dependent protein kinase type 1B (PNCK, Homo sapiens, UniProt Q6P2M8) | binding, competition with immobilised ligand | – | 0.5 µM | remaining binding | 85% |
| N#Cc1ccc(NC(=O)Nc2ccccc2)cc1 | SRSF protein kinase 3 (SRPK3, Homo sapiens, UniProt Q9UPE1) | cell-free assay, competition with immobilised ligand | – | 25 µM | remaining binding | 9.7% |
| CCCC[C@H](NC(C)=O)C(=O)N[C@@H](C)C(=O)N[C@@H](Cc1c[nH]cn1)C(=O)N[C@@H](Cc1ccccc1)C(=O)N[C@@H](CCCNC(=N)N)C(=O)N[C@H](Cc1c[nH]c2ccccc12)C(=O)N[C@@H](CC(=O)O)C(=O)N[C@@H](CCCNC(=N)N)C(=O)N[C@@H](Cc1ccccc1)C(=O)N[C@@H](C(=O)N1CCC[C@@H]1C(N)=O)C(C)C | MC3R | cAMP, agonist | CHO-K1 | – | Emax | 100% |
| C1=C/COCc2cc(ccc2OCCN2CCCC2)Nc2nccc(n2)-c2cccc(c2)COC/1 | Protein kinase C delta type (PRKCD, Homo sapiens, UniProt Q05655) | binding | – | 0.1 µM | remaining binding | 100% |
| Cc1cc2c(C(N)=O)c(N)n(-c3c(C)ccc(O)c3C)c2nc1C | Serine/threonine-protein kinase B-raf (BRAF, Homo sapiens, UniProt P15056) | enzyme activity, inhibitor, ADP detection | – | 10 µM | inhibition | 100% |
| C#Cc1cc(-c2cc(Nc3nc(N[C@@H](C)c4ccc(F)cn4)ncc3Cl)n[nH]2)ccc1C=O | Ribosomal protein S6 kinase alpha-2 (RPS6KA2, Homo sapiens, UniProt Q15349) | enzyme activity, inhibitor | – | 0.2 µM | inhibition | 39% |
| COc1ccc2oc(-c3ccc4nc(N)oc4c3)c/c(=N\c3ccccc3NC(=O)CCN)c2c1 | Cyclin-dependent kinase 6, with cyclin D3 (CDK6, Homo sapiens, UniProt Q00534) | binding | – | 1 µM | remaining binding | 98% |
| NC/C(=C\F)COc1cccc(Cn2c(=S)[nH]c(=O)c3[nH]cnc32)c1 | Adenosine receptor A3 (ADORA3, Homo sapiens, UniProt P0DMS8) | ligand displacement, radioligand | – | 10 µM | inhibition | < 50% |
| Cc1cc(S(=O)(=O)N[C@H]2CC[C@H](CN3CCN(c4ccc(C5CCC(=O)NC5=O)cc4F)CC3)CC2)ccc1Nc1ncc(C(F)(F)F)c(N2CCC[C@](C)(O)C2)n1 (stereo partly shown) | TAOK1 | binding, competition with immobilised ligand | – | 1 µM | remaining binding | 72% |
